Measured values as given in ChEMBL document CHEMBL5380839, “Design and Pharmacological Characterization of α4β1 Integrin Cyclopeptide Agonists: Computational Investigation of Ligand Determinants for Agonism versus Antagonism” (J Med Chem, 2023).
Values belong to the molecule of their own block, whether it stands above or below them. Starred links: 1 amine or outer side, 2 acyl side, 3 side chain; linkers in the order of their positions; H or OH if unused. Positions of bridges follow the written chain, without caps; N, C: chain ends. Non-standard residues stand in square brackets, D forms with d. Residues, ends and D or L forms follow the SMILES beside them. Groups on a side chain read outwards from the residue. *: point of attachment. dPhe(4-NH2) = Nc1ccc(C[C@@H](N)C(=O)O)cc1; Phe(4-NH2) = Nc1ccc(C[C@H](N)C(=O)O)cc1; X1 = O=C(Cc1ccc(N[*:1])cc1)[*:2]; NH(2-Me-phenyl) = Cc1ccccc1N*; Phg = N[C@H](C(=O)O)c1ccccc1; d(β3hA) = C[C@@H](N)CC(=O)O; CO = O=C([*:1])[*:2]; NHPr = CCCN*

Assays:
Integrin alpha-4/beta-1 [1] = molecular target: T1, Integrin alpha-4/beta-1 (Homo sapiens, UniProt P05556+P13612); assay: Agonist activity at alpha4beta1 integrin receptor in human Jurkat E6.1 cells assessed as inhibition of fibronectin-induced cell adhesion pre-incubated for 30 mins followed by 30 mins incubation in fibronectin coated wells by fluorescence plate reader assay; format: cell-based
T1 sequence (P05556 whole entry): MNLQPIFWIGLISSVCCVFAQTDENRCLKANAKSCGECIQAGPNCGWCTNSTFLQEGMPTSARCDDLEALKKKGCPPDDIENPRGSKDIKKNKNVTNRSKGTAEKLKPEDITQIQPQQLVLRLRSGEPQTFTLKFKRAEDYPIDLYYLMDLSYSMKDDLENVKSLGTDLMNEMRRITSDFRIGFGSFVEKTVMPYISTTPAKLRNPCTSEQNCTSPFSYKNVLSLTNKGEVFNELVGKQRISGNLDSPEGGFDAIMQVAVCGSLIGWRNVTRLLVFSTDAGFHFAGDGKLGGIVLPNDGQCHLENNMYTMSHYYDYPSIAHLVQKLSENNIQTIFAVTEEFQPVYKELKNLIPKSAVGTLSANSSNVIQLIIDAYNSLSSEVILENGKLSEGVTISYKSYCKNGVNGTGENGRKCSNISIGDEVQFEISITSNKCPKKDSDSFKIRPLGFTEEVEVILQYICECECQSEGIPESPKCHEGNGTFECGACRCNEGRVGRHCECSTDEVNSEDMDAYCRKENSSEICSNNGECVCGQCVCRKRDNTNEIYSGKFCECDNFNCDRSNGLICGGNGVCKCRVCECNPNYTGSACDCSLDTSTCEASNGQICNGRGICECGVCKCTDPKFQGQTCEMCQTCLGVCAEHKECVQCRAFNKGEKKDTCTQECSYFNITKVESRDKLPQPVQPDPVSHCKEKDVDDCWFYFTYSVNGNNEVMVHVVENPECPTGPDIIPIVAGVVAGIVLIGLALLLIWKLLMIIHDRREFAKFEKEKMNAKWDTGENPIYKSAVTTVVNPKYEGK
T1 sequence (P13612 whole entry): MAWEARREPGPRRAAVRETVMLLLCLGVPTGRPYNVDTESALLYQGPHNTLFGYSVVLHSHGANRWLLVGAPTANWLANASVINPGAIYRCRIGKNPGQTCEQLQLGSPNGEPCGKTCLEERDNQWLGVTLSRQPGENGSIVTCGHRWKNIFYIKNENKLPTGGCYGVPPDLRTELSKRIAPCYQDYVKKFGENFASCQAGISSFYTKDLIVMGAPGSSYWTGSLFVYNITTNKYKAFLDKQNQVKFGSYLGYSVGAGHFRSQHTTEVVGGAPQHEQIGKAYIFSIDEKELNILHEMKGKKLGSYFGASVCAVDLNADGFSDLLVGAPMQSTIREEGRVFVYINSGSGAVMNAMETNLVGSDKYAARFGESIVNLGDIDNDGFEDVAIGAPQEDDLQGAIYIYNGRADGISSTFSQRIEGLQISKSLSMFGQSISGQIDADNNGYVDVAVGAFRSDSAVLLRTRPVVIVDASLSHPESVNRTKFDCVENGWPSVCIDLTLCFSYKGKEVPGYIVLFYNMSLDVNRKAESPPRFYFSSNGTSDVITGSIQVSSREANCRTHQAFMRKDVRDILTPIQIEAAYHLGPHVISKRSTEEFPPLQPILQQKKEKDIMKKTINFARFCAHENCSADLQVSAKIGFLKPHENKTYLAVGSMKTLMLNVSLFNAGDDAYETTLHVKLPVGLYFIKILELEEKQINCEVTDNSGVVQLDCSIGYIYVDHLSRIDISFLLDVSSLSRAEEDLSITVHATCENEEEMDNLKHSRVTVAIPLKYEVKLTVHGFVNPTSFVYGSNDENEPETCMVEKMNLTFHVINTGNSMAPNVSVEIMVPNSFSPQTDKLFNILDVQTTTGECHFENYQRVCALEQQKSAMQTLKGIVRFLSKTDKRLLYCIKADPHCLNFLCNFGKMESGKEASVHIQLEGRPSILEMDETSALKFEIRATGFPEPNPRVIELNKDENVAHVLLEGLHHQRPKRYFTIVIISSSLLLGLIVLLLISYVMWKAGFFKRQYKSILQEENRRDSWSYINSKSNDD

[2] = molecular target: T2, Integrin alpha4/beta7 complex (Homo sapiens, UniProt P26010+P48169); assay: Agonist activity at alpha4beta7 integrin receptor in human RPMI-8866 cells assessed as inhibition of mucosal vascular add-ressin cell adhesion molecule 1-induced cell adhesion pre-incubated for 30 mins followed by 30 mins incubation in mucosal vascular add-ressin cell adhesion molecule 1 coated wells by fluorescence plate reader assay; format: cell-based
T2 sequence (P48169 whole entry): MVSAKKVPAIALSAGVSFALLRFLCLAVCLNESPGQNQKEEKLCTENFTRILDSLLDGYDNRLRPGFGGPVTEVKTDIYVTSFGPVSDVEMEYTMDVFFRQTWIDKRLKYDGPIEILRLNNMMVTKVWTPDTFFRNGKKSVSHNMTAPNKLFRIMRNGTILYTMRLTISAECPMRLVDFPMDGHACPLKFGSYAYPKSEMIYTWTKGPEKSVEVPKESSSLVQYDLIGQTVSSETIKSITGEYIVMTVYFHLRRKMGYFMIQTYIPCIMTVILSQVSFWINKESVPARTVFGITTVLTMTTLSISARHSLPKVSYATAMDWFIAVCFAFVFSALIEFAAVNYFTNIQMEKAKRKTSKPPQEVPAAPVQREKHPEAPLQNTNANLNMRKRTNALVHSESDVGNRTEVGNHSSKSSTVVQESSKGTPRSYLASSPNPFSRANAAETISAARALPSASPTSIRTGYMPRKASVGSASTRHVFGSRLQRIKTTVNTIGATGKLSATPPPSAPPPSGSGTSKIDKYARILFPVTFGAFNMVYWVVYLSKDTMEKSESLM
T2 sequence (P26010 whole entry): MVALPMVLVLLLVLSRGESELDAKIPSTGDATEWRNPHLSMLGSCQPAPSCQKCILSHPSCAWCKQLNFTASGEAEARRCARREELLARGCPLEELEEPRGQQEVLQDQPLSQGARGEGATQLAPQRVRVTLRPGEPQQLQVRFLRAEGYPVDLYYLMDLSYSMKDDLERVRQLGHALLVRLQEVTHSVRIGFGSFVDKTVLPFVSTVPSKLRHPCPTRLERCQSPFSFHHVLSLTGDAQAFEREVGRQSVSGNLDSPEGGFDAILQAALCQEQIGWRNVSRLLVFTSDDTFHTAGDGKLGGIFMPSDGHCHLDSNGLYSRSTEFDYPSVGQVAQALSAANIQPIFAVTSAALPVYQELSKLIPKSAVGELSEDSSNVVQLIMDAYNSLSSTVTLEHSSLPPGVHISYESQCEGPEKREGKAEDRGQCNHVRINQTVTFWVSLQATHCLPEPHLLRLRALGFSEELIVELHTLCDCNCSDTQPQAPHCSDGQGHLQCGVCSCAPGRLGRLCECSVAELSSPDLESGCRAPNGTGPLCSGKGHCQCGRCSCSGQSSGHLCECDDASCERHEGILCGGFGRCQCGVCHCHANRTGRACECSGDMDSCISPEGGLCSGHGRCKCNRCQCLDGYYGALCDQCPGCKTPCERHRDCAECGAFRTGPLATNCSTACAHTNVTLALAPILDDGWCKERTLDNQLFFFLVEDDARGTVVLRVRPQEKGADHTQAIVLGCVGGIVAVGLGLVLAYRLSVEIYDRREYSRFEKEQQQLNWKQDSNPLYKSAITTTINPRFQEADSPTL

Integrin alpha-M/beta-2 [3] = molecular target: T3, Integrin alpha-M/beta-2 (Homo sapiens, UniProt P05107+P11215); assay: Agonist activity at alphaMbeta2 integrin receptor in human HL-60 cells assessed as inhibition of fibrinogen-induced cell adhesion pre-incubated for 30 mins followed by 30 mins incubation in fibrinogen coated wells by fluorescence plate reader assay; format: cell-based
T3 sequence (P05107 23-769 limits assumed, other chains not shown): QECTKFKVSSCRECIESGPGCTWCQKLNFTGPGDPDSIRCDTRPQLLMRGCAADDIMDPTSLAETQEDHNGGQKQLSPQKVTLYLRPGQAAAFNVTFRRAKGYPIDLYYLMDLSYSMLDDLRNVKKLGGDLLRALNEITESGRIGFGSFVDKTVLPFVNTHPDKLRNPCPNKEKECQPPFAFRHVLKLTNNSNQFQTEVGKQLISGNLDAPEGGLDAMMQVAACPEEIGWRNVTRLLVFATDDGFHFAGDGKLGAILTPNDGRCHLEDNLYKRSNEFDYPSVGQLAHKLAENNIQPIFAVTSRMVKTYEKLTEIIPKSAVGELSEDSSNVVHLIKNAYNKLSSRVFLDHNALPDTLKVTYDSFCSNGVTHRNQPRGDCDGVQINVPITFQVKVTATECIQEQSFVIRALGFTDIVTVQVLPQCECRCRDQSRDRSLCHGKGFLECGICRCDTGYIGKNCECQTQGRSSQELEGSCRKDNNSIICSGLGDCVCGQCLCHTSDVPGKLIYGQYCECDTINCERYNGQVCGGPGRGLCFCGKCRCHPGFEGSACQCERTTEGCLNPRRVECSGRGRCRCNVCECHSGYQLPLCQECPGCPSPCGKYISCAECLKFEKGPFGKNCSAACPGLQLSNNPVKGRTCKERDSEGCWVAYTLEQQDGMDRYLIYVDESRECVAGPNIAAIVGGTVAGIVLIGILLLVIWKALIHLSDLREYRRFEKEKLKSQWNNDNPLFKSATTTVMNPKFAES

Integrin alpha-M/beta-2 [4] = molecular target: T3, Integrin alpha-M/beta-2; assay: Binding affinity to alphaMbeta2 integrin receptor (unknown origin) preincubated for 30 mins followed by 30 mins incubation in fibrinogen coated wells by fluorescence based assay; format: protein-complex assay
[5] = molecular target: T2, Integrin alpha4/beta7 complex; assay: Binding affinity to alpha4beta7 integrin receptor (unknown origin) preincubated for 30 mins followed by 30 mins incubation in mucosal vascular add-ressin cell adhesion molecule 1 coated wells by fluorescence based assay; format: protein-complex assay
[6] = Stability in mouse serum assessed as parent compound remaining incubated upto 3 hrs by RP HPLC analysis; format: ADME, cell-free; settings: read-out: Stability
In short: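 Peptide stock (10 mM in Tris buffer pH 7.4) diluted 1:20 into mouse serum and held at 37 °C. […] Remaining peptide in the supernatant measured by RP HPLC. Triplicate, repeated three times.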

Integrin alpha-4/beta-1 [7] = molecular target: T1, Integrin alpha-4/beta-1; assay: Binding affinity to alpha4beta1 integrin receptor (unknown origin) preincubated for 30 mins followed by 30 mins incubation in fibronectin coated wells by fluorescence based assay; format: protein-complex assay
Integrin alpha-4/beta-1 [8] = molecular target: T1, Integrin alpha-4/beta-1; assay: Binding affinity to alpha4beta1 integrin receptor (unknown origin) preincubated for 30 mins followed by 30 mins incubation in vascular cell adhesion molecule 1-induced cell adhesion coated wells by fluorescence based assay; format: protein-complex assay
Integrin alpha-5/beta-1 = Integrin alpha-5/beta-1 (Homo sapiens, UniProt P05556+P08648); assay: Binding affinity to alpha5beta1 integrin receptor (unknown origin) preincubated for 30 mins followed by 30 mins incubation in fibronectin coated wells by fluorescence based assay; format: protein-complex assay

SMILES: Cc1ccccc1NC(=O)N1C(=O)CC1CC(=O)NCC(=O)O (centres undefined)
EC50 [2]: > 5 µM
EC50 (Integrin alpha-M/beta-2 [3]): > 5 µM

SMILES: Cc1ccccc1NC(=O)Nc1ccc(CC(=O)N[C@@H](CC(C)C)C(=O)N[C@@H](CC(=O)O)C(=O)N[C@H](C(=O)N2CCC[C@H]2C(=O)O)C(C)C)cc1 ({NH(2-Me-phenyl)-CO}-[X1]LDVP-OH)
IC50 (Integrin alpha-M/beta-2 [4]): > 1 µM
IC50 [5]: > 1 µM

SMILES: Cc1ccccc1NC(=O)Nc1ccc(C[C@H]2NC(=O)C[C@@H](C)NC(=O)[C@H](C(C)C)NC(=O)[C@H](CC(=O)O)NC(=O)[C@H](CC(C)C)NC2=O)cc1 (cyclo(DV[d(β3hA)][dPhe(4-NH2)]([CO-NH(2-Me-phenyl)])L))
EC50 (Integrin alpha-4/beta-1 [1]): > 5 µM

SMILES: Cc1ccccc1NC(=O)Nc1ccc(C[C@@H]2NC(=O)C[C@@H](C(=O)O)NC(=O)[C@H](C(C)C)NC(=O)[C@H](C)NC(=O)[C@H](Cc3ccccc3)NC2=O)cc1 ([Phe(4-NH2)]([CO-NH(2-Me-phenyl)])FAVD-OH; lactam N-5)
EC50 (Integrin alpha-4/beta-1 [1]): 1.06 µM
IC50 (Integrin alpha-4/beta-1 [7]): 0.976 µM
IC50 (Integrin alpha-4/beta-1 [8]): 0.899 µM
IC50 (Integrin alpha-5/beta-1): > 5 µM
IC50 (Integrin alpha-M/beta-2 [4]): > 5 µM
IC50 [5]: > 5 µM

SMILES: Cc1ccccc1NC(=O)Nc1ccc(C[C@@H]2NC(=O)C[C@@H](C)NC(=O)[C@H](C(C)C)NC(=O)[C@H](CC(=O)O)NC(=O)[C@H](CC(C)C)NC2=O)cc1 (cyclo([Phe(4-NH2)]([CO-NH(2-Me-phenyl)])LDV[d(β3hA)]))
EC50 (Integrin alpha-4/beta-1 [1]): > 5 µM

SMILES: CCCNC(=O)[C@@H]1CC(=O)N[C@@H](Cc2ccc(NC(=O)Nc3ccccc3C)cc2)C(=O)N[C@@H](CC(C)C)C(=O)N[C@@H](CC(=O)O)C(=O)N[C@@H](C(C)C)C(=O)N1 ([Phe(4-NH2)]([CO-NH(2-Me-phenyl)])LDVD-NHPr; lactam N-5)
EC50 (Integrin alpha-4/beta-1 [1]): > 5 µM

SMILES: Cc1ccccc1NC(=O)N1C(=O)CC1CC(=O)O (centres undefined)
EC50 [2]: > 5 µM
EC50 (Integrin alpha-M/beta-2 [3]): > 5 µM

SMILES: Cc1ccccc1NC(=O)Nc1ccc(C[C@@H]2NC(=O)C[C@@H](C(=O)O)NC(=O)[C@H](C(C)C)NC(=O)[C@H](CC(=O)O)NC(=O)[C@H](CC(C)C)NC2=O)cc1 ([Phe(4-NH2)]([CO-NH(2-Me-phenyl)])LDVD-OH; lactam N-5)
remaining at 3 h [6]: > 85%

More lines, now with the values ahead:

EC50 (Integrin alpha-4/beta-1 [1]): > 5 µM
SMILES: Cc1ccccc1NC(=O)Nc1ccc(C[C@H]2NC(=O)C[C@@H](C(=O)O)NC(=O)[C@H](c3ccccc3)NC(=O)[C@H](CC(=O)O)NC(=O)[C@H](CC(C)C)NC2=O)cc1 ([dPhe(4-NH2)]([CO-NH(2-Me-phenyl)])LD[Phg]D-OH; lactam N-5)

EC50 (Integrin alpha-4/beta-1 [1]): > 5 µM
SMILES: Cc1ccccc1NC(=O)Nc1ccc(C[C@@H]2NC(=O)C[C@@H](C(=O)O)NC(=O)[C@H](C(C)C)NC(=O)[C@H](CC(=O)O)NC(=O)[C@H](Cc3ccccc3)NC2=O)cc1 ([Phe(4-NH2)]([CO-NH(2-Me-phenyl)])FDVD-OH; lactam N-5)

remaining at 3 h [6]: > 85%
SMILES: Cc1ccccc1NC(=O)Nc1ccc(C[C@H]2NC(=O)C[C@@H](C(=O)O)NC(=O)[C@H](C(C)C)NC(=O)[C@H](CC(=O)O)NC(=O)[C@H](CC(C)C)NC2=O)cc1 ([dPhe(4-NH2)]([CO-NH(2-Me-phenyl)])LDVD-OH; lactam N-5)
